Measured values reported in ChEMBL document CHEMBL3797060, “Discovery of 5-Chloro-1-(5-chloro-2-(methylsulfonyl)benzyl)-2-imino-1,2-dihydropyridine-3-carboxamide (TAK-259) as a Novel, Selective, and Orally Active α1D Adrenoceptor Antagonist with Antiurinary Frequency Effects: Reducing Human Ether-a-go-go-Related Gene (hERG) Liabilities” (J Med Chem, 2016).

Legend:
[1] = target: T1, Alpha-1D adrenergic receptor (Homo sapiens, UniProt P25100); assay: Displacement of 7-methoxy-[3H]-prazosin from human alpha1D adrenergic receptor expressed in CHO-K1 cell membranes incubated for 60 mins by liquid scintillation counting analysis
T1 sequence (P25100 whole entry): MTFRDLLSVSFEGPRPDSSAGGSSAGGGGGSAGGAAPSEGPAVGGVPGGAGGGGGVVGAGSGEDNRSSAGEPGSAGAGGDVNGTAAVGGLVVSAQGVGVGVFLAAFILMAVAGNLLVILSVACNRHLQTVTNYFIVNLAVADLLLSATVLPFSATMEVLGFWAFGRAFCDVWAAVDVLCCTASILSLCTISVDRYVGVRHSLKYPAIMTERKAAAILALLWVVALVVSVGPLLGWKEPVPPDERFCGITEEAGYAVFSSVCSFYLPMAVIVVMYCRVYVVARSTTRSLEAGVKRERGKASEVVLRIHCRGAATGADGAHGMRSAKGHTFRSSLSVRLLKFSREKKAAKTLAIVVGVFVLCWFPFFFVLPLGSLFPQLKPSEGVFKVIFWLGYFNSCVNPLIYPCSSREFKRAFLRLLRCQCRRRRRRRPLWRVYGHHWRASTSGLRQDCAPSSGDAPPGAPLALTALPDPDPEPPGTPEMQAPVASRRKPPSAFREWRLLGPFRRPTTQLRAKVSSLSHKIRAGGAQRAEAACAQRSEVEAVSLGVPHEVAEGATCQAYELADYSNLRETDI
Method in brief: (§1)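 CHO-K1 stable-line membranes (10 µg protein), 2.5 nmol/L ligand, Tris-HCl pH 7.5 with MgCl2, EDTA and 0.5% BSA, 12 compound concentrations, room temperature. Filtered and counted; nonspecific binding with 10 µmol/L phentolamine. IC50 by logistic regression, converted to Ki by Cheng-Prusoff with Kd 0.93 (α1A), 0.35 (α1B), 0.26 (α1D) nmol/L. Triplicate mean, 95% CI.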

[2] = Volume of distribution at steady state in rat at 0.1 mg/kg, iv administered via cassette dosing by LC/MS/MS analysis; type: ADME, organism-based; conditions: in vivo, read-out: Vdss
Method in brief: (§2)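 Cassette dosing iv at 0.1 mg/kg in DMA/1,3-butanediol (1:1) to fed rats. Blood collected after dosing and centrifuged to plasma, which was deproteinized and centrifuged; supernatant concentrations measured by LC/MS/MS.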

Homo sapiens [3] = species on record: Homo sapiens; assay: Selectivity ratio of Ki for human alpha1A adrenergic receptor to Ki for human alpha1D adrenergic receptor
Method in brief: (§3)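 Membranes from CHO-K1 cells stably expressing human α1A, α1B or α1D receptors (10 µg protein) incubated 60 min at room temperature with 2.5 nmol/L 7-methoxy[3H]-prazosin and 12 compound concentrations in Tris-HCl pH 7.5 buffer with MgCl2, EDTA, 0.5% BSA. Bound counts taken after filtration; nonspecific binding defined with 10 µmol/L phentolamine.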

[4] = Total clearance in rat at 0.1 mg/kg, iv administered via cassette dosing by LC/MS/MS analysis; type: ADME, organism-based; conditions: in vivo; method in brief: as §2
[5] = Mean residence time in rat at 1 mg/kg, po administered via cassette dosing by LC/MS/MS analysis; type: ADME, organism-based; conditions: in vivo
Method in brief: (§4)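 Fed rats dosed orally at 1 mg/kg as 0.5% methylcellulose suspension by cassette dosing; bioavailability also uses an iv arm of 0.1 mg/kg in DMA/1,3-butanediol (1:1). Plasma obtained from blood by centrifugation, deproteinized, and measured by LC/MS/MS. Values are averages of three rats.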

Homo sapiens [6] = species on record: Homo sapiens; assay: Selectivity ratio of Ki for human alpha1B adrenergic receptor to Ki for human alpha1D adrenergic receptor; method in brief: as §3
[7] = Cmax in rat at 1 mg/kg, po administered via cassette dosing by LC/MS/MS analysis; type: ADME, organism-based; parameters: dose 1 mg/kg, route oral; conditions: in vivo; method in brief: as §4
[8] = AUC in rat at 1 mg/kg, po administered via cassette dosing by LC/MS/MS analysis; type: ADME, organism-based; conditions: in vivo; method in brief: as §4
[9] = Oral bioavailability in rat at 1 mg/kg administered via cassette dosing by LC/MS/MS analysis; type: ADME, organism-based; conditions: in vivo; method in brief: as §4
hERG (KCNH2) = hERG (KCNH2) (Homo sapiens, UniProt Q12809); assay: Inhibition of human ERG channel expressed in CHO cells assessed as peak tail current at 10 uM incubated for 5 mins by patch-clamp assay; type: cell-based; conditions: CHO cells expressing human ERG channel
Method in brief: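 CHO cells stably expressing hERG, grown at 32 °C, 5% CO2 in Ham's F-12 with 10% FBS and 500 µg/mL Geneticin. Population patch clamp with PBS (Ca/Mg) outside, KCl/MgCl2/EGTA/HEPES pH 7.3 inside, amphotericin B perforation. Holding −80 mV, step to 40 mV 2 s, then −50 mV 2 s. Peak tail current taken before and after 5 min compound exposure, inhibition = 100 − post/pre×100, n = 3 or 4.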

[10] = target: T2, Alpha-1B adrenergic receptor (Homo sapiens, UniProt P35368); assay: Displacement of 7-methoxy-[3H]-prazosin from human alpha1B adrenergic receptor expressed in CHO-K1 cell membranes incubated for 60 mins by liquid scintillation counting analysis; method in brief: as §1
T2 sequence (P35368 whole entry): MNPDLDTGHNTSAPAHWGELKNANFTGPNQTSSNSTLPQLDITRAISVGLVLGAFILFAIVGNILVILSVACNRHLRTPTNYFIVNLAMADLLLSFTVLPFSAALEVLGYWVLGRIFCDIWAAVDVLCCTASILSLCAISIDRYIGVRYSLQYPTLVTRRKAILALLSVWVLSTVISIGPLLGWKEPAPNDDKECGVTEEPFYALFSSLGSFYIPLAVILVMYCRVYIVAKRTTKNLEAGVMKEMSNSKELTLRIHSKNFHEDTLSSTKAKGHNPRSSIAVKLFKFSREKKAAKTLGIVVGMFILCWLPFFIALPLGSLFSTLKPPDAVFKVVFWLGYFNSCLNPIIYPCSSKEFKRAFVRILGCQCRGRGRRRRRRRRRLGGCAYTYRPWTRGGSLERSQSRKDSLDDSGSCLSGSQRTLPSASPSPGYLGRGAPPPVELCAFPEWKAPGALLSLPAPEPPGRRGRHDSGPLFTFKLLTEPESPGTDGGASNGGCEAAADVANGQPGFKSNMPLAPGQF

[11] = target: T3, 5-hydroxytryptamine receptor 1A (Homo sapiens, UniProt P08908); assay: Inhibition of 5-HT 1A receptor (unknown origin)
T3 sequence (P08908 whole entry): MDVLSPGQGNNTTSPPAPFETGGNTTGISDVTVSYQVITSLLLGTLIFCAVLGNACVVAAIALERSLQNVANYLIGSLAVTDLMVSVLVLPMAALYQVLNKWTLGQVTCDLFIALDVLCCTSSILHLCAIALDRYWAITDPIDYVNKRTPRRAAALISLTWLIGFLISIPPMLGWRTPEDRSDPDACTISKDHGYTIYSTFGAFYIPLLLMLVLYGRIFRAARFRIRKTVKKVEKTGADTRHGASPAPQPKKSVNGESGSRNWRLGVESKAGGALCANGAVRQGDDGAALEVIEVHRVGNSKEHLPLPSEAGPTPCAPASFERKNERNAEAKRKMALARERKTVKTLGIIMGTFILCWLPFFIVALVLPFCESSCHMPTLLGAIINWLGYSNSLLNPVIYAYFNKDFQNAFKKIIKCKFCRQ

[12] = target: T4, Alpha-1A adrenergic receptor (Homo sapiens, UniProt P35348); assay: Displacement of 7-methoxy-[3H]-prazosin from human alpha1A adrenergic receptor expressed in CHO-K1 cell membranes incubated for 60 mins by liquid scintillation counting analysis; method in brief: as §1
T4 sequence (P35348 whole entry): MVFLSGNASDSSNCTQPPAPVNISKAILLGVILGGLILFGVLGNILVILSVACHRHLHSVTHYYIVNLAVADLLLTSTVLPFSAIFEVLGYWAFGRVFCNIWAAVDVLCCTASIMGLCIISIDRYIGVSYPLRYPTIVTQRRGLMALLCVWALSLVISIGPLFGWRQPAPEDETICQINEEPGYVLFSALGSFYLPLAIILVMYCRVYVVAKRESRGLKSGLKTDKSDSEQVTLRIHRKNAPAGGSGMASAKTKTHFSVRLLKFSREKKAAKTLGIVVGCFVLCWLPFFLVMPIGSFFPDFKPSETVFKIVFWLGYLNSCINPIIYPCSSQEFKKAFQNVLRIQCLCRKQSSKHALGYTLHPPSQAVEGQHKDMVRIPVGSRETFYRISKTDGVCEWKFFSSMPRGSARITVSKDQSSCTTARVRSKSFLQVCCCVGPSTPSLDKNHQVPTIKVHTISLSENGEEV

Rattus norvegicus [13] = assay: Inhibition of nonvoiding contractions during urinary storage phase in iv dosed Wistar rat with bladder outlet obstruction after 10 mins by cystometrogram; type: functional; conditions: for ED50: read-out: ID50 (the source's name)
Urinary bladder = assay: Inhibition of (R)-(-)-phenylephrine hydrochloride-induced contractions in Wistar rat bladder with outlet obstruction treated every 30 minutes post (R)-(-)-phenylephrine hydrochloride challenge; type: functional; conditions: for IC30: 0.5 h
Rattus norvegicus [14] = assay: Reduction of urinary frequency in po dosed Sprague-Dawley rat with cyclophosphamide-induced cystitis assessed as increased voiding intervals administered at voiding intervals less <7.2 mins measured after 5 to 35 mins by cystometrogram; type: functional; conditions: Urine, read-out: MED

Sequence of hERG (KCNH2) (Q12809 whole entry): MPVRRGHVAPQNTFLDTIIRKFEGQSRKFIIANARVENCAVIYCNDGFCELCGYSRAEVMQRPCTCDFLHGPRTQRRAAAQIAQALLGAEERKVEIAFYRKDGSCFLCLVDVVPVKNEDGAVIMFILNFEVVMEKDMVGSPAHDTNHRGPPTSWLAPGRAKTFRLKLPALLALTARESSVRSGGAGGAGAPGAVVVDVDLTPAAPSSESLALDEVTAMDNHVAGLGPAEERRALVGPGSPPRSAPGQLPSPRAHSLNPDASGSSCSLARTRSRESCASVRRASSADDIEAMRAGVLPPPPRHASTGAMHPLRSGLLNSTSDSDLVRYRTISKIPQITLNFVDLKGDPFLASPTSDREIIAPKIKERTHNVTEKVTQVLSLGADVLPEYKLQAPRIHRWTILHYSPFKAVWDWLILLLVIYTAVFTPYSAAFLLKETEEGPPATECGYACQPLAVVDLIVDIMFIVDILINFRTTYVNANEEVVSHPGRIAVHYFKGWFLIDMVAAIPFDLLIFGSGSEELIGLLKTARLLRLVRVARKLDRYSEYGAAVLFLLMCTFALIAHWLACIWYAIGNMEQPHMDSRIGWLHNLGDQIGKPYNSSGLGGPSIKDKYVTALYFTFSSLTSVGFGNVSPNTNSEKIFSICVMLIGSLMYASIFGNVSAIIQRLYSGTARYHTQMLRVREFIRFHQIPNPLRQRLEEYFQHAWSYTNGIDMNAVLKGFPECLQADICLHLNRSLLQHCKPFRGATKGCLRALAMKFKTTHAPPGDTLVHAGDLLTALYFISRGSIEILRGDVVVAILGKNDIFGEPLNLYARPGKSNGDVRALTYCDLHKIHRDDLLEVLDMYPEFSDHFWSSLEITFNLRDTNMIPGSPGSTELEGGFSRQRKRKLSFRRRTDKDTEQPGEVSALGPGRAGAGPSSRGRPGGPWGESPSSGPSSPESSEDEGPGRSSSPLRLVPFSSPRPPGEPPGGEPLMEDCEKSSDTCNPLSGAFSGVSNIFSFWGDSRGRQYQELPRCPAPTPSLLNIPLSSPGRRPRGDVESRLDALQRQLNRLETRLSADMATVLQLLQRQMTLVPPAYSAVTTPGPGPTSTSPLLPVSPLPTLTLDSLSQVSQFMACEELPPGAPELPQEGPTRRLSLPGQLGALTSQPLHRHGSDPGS

Compound	Ki [1]	inhibition at 5 min, 10 µM (hERG (KCNH2))	further results
N=c1c(C(N)=O)cc(Cl)cn1-c1ccccc1	> 940 nM	–	–
CC(C)(C)Cn1cc(Cl)cc(C(N)=O)c1=N	820 nM	–	–
N=c1c(C(N)=O)cc(Cl)cn1Cc1cc(Cl)cc(C(N)=O)c1	3.7 nM	13%	Vd [2]: 3.21 L/kg; Ratio Ki (Homo sapiens [3]): > 730; clearance [4]: 47.2 mL/min/kg; MRT [5]: 2.47 h; Ratio Ki (Homo sapiens [6]): > 320; Cmax [7]: 3.2 ng/mL; AUC [8]: 10.8 ng·h/mL; bioavailability [9]: 3%
CC(c1cccc(S(C)(=O)=O)c1)n1cc(Cl)cc(C(N)=O)c1=N (configuration not stated)	15 nM	19%	–
CS(=O)(=O)c1cc(Cl)cc(Cn2cc(Cl)cc(C(N)=O)c2=N)c1	4.8 nM	14%	–
N=c1c(C(N)=O)cc(Cl)cn1Cc1ccc(C(N)=O)c(Cl)c1	65 nM	10%	–
N=c1c(C(N)=O)cc(Cl)cn1Cc1cccc(C(N)=O)c1	26 nM	–	–
N=c1c(C(N)=O)cc(Cl)cn1Cc1ccco1	160 nM	–	–
CN(C)C(=O)c1cc(Cl)cn(Cc2ccccc2)c1=N	> 940 nM	–	–
N#Cc1ccc(Cn2cc(Cl)cc(C(N)=O)c2=N)cc1Cl	11 nM	74%	–
COc1cccc(Cn2cc(Cl)cc(C(N)=O)c2=N)c1	8.7 nM	–	–
N#Cc1cccc(Cn2cc(Cl)cc(C(N)=O)c2=N)c1	10 nM	–	–
C[C@@H](c1cccc(C#N)c1)n1cc(Cl)cc(C(N)=O)c1=N [(S)-9s]	130 nM	57%	–
N=c1c(C(N)=O)cc(Cl)cn1Cc1ccccc1	30 nM	–	Ki [10]: > 1200 nM; IC50 [11]: > 1000 nM; Ki [12]: > 2700 nM
CCNC(=O)c1cc(Cl)cn(Cc2ccccc2)c1=N	> 940 nM	–	–
N=c1c(C(N)=O)cc(Cl)cn1CCCc1ccccc1	54 nM	–	–
NC(=O)c1cc(Cl)cn(Cc2ccccc2)c1=O	> 940 nM	–	–
C[C@H](c1cccc(C#N)c1)n1cc(Cl)cc(C(N)=O)c1=N [(R)-9s]	1.6 nM	25%	Vd [2]: 4.68 L/kg; Ratio Ki (Homo sapiens [3]): > 1700; clearance [4]: 39.2 mL/min/kg; inhibition (Rattus norvegicus [13]): Dose-dependent effect; ED50 (Rattus norvegicus [13]): 4.4 µg/kg; MRT [5]: 3.14 h; Ratio Ki (Homo sapiens [6]): > 750; Cmax [7]: 142 ng/mL; AUC [8]: 368 ng·h/mL; bioavailability [9]: 86%; inhibition (Urinary bladder): Dose-dependent effect; IC30 (Urinary bladder): 15 nM; minimal effective dose (Rattus norvegicus [14]): 10 µg/kg

Compound	Ki [1]	inhibition at 5 min, 10 µM (hERG (KCNH2))	further results
N=c1c(C(N)=O)cc(Cl)cn1CCc1ccccc1	16 nM	–	–
N=c1c(C(N)=O)cc(Br)cn1Cc1ccccc1	160 nM	–	–
N=c1c(C(N)=O)cc(Cl)cn1Cc1cccc(Cl)c1	2.6 nM	47%	–
CCOc1ccccc1OCCN[C@H](C)Cc1ccc(OC)c(S(N)(=O)=O)c1	–	–	Ratio Ki (Homo sapiens [3]): 0.7; Ratio Ki (Homo sapiens [6]): 11
CC(c1cccc(C#N)c1)n1cc(Cl)cc(C(N)=O)c1=N (configuration not stated)	3.4 nM	32%	–
N=c1c(C(N)=O)cc(Cl)cn1Cc1ccccc1Cl	39 nM	–	–
CS(=O)(=O)c1ccc(Cn2cc(Cl)cc(C(N)=O)c2=N)cc1Cl	9.4 nM	13%	–
N=c1c(C(N)=O)cc(Cl)cn1Cc1ccc(Cl)cc1	23 nM	–	–
Cc1cccc(Cn2cc(Cl)cc(C(N)=O)c2=N)c1	7.5 nM	–	–
N=c1c(C(N)=O)cc(Cl)cn1Cc1cccnc1	250 nM	–	–
N#Cc1ccc(Cl)cc1Cn1cc(Cl)cc(C(N)=O)c1=N	8.5 nM	59%	–
N#Cc1cc(Cl)cc(Cn2cc(Cl)cc(C(N)=O)c2=N)c1	0.86 nM	71%	–
CS(=O)(=O)c1cccc(Cn2cc(Cl)cc(C(N)=O)c2=N)c1	52 nM	–	–
CS(=O)(=O)c1ccc(Cl)cc1Cn1cc(Cl)cc(C(N)=O)c1=N	1.1 nM	16%	Vd [2]: 4.43 L/kg; Ratio Ki (Homo sapiens [3]): 200; clearance [4]: 39.9 mL/min/kg; inhibition (Rattus norvegicus [13]): Dose-dependent effect; ED50 (Rattus norvegicus [13]): 1.3 µg/kg; MRT [5]: 4.53 h; Ratio Ki (Homo sapiens [6]): 800; Cmax [7]: 60.2 ng/mL; AUC [8]: 358 ng·h/mL; bioavailability [9]: 84.5%; inhibition (Urinary bladder): Dose-dependent effect; IC30 (Urinary bladder): 12 nM; minimal effective dose (Rattus norvegicus [14]): 10 µg/kg
N=c1c(C(N)=O)cccn1Cc1ccccc1	880 nM	–	–
CC(c1cccc(Cl)c1)n1cc(Cl)cc(C(N)=O)c1=N (configuration not stated)	0.66 nM	48%	–
N=c1c(C(N)=O)cc(Cl)cn1Cc1ccccn1	420 nM	–	–
